From ChEMBL document CHEMBL3525963, “Tissue distribution and elimination of [14C]apixaban in rats” (Drug Metab Dispos, 2011)

How the values were obtained:
Design in all cases: dose 5 mg/kg, dosed compound name [14C]-apixaban, route oral
Settings in all cases: in vivo
Rattus norvegicus [1] = assay: Biodistribution in pregnant Sprague-Dawley rat brown fat at 5 mg/kg, po administered as single dose measured after 4 hrs; type: ADME, organism-based, Brown adipose tissue
[2] = Cmax in lactating Sprague-Dawley rat milk at 5 mg/kg, po administered as single dose; type: ADME, organism-based
In short: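 Lactating SD rats received a single oral gavage of 5 mg/kg (108 μCi/kg) in 0.5% Tween 80/Labrafil. Three rats were sampled per time point at 0.5-24 h. Oxytocin was given sc 15 min before milking under anesthesia. Milk, blood and plasma were counted in duplicate by liquid scintillation for 10 min and expressed as apixaban equivalents.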

Rattus norvegicus [3] = assay: Biodistribution in female Sprague-Dawley rat bone marrow at 5 mg/kg, po administered as single dose measured after 0.5 hrs; type: ADME, organism-based
In short: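 [14C]apixaban (20 μCi/mL in dosing solution) in 0.5% Tween 80 in Labrafil given by oral gavage to fasted female rats, 206-213 g, at 100 μCi/kg. One rat per time point was euthanized and snap-frozen. Sagittal 40 µm whole-body sections were read by QWBA phosphor imaging against [14C]glucose standards. Results are in µg eq apixaban/g, with LLOQ 0.037 μg eq/g.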

Adrenal gland [4] = assay: Biodistribution in pregnant Sprague-Dawley rat adrenal gland at 5 mg/kg, po administered as single dose measured after 24 hrs; type: ADME, organism-based
In short: (§1)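 Fasted pregnant SD rats (n=6, 270-319 g) each received one oral gavage dose of [14C]apixaban, 5 mg/kg (100 μCi/kg), in 0.5% Tween 80/Labrafil. One rat was killed at each of 0.5, 1, 4, 8, 24 and 48 h. Carcasses were frozen in hexane/dry ice, cut into 40 µm sagittal sections, exposed to phosphor plates and quantified against [14C]glucose standards as µg eq/g. LLOQ was 0.037 µg eq/g.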

Liver = assay: Biodistribution in male Sprague-Dawley rat liver at 5 mg/kg, po administered as single dose measured after 72 hrs; type: ADME, organism-based
In short: (§2)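 Fasted male SD rats (225-252 g) each received one oral gavage dose of [14C]apixaban, 5 mg/kg (100 μCi/kg), in 0.5% Tween 80/Labrafil vehicle. One rat was killed per time point, from 0.5 to 168 h. Frozen carcasses were cut into 40 µm sagittal whole-body sections and read by QWBA phosphor imaging against [14C]glucose calibrants. Results are in µg apixaban eq/g; BLQ <0.037 µg eq/g.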

Rattus norvegicus [5] = assay: Biodistribution in pregnant Sprague-Dawley rat bone marrow at 5 mg/kg, po administered as single dose measured after 4 hrs; type: ADME, organism-based
Muscle tissue [6] = assay: Biodistribution in female Sprague-Dawley rat muscle at 5 mg/kg, po administered as single dose measured after 0.5 hrs; type: ADME, organism-based
In short: (§3)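 [¹⁴C]Apixaban given by oral gavage at 5 mg/kg (100 μCi/kg) in 0.5% Tween 80 in Labrafil (1.0 mg/mL dosing solution) to rats fasted overnight through 4 h post-dose. One rat per time point; carcass frozen in hexane/dry ice. Quantitative whole-body autoradiography used 40 µm sagittal sections and a phosphor imaging plate calibrated with [¹⁴C]glucose standards (0.001–6.5 μCi/g). Read-out in µg eq apixaban/g; LLOQ 0.037 μg eq/g.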

Blood = assay: Biodistribution in male Sprague-Dawley rat blood at 5 mg/kg, po administered as single dose measured after 24 hrs; type: ADME, organism-based; in short: as §2
Rattus norvegicus [7] = assay: Biodistribution in pregnant Sprague-Dawley rat bone marrow at 5 mg/kg, po administered as single dose measured after 24 hrs; type: ADME, organism-based; in short: as §1
Adrenal gland [8] = assay: Biodistribution in female Sprague-Dawley rat adrenal gland at 5 mg/kg, po administered as single dose measured after 8 hrs; type: ADME, organism-based; in short: as §3
Rattus norvegicus [9] = assay: Biodistribution in fetal liver of pregnant Sprague-Dawley rat at 5 mg/kg, po administered as single dose measured after 8 hrs; type: ADME, organism-based
In short: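 Pregnant SD rats received a single oral gavage of [14C]apixaban at 5 mg/kg (100 μCi/kg; 1.0 mg/mL, 20 μCi/mL in 0.5% Tween 80/Labrafil) after fasting, one dam per time point. Frozen carcasses were cut into 40 µm sagittal sections and read by phosphor-imaging QWBA against [14C]glucose standards. Fetal tissue radioactivity is reported as µg eq/g, with LLOQ 0.037 µg eq/g.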

Rattus norvegicus [10] = assay: Biodistribution in fetal liver of pregnant Sprague-Dawley rat at 5 mg/kg, po administered as single dose measured after 4 hrs; type: ADME, organism-based
In short: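 Pregnant rats, 270-319 g and fasted overnight, received [14C]apixaban by oral gavage at 100 μCi/kg in 0.5% Tween 80/Labrafil. One dam per time point was euthanized and frozen in hexane/dry ice. Fetal tissue radioactivity was measured by QWBA on 40 µm sagittal sections calibrated with [14C]glucose standards. Values are in µg eq/g, with LLOQ 0.037 μg eq/g.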

[11] = Drug level in lactating Sprague-Dawley rat milk at 5 mg/kg, po administered as single dose after 2 hrs; type: ADME, organism-based
Rattus norvegicus [12] = assay: Biodistribution in pregnant Sprague-Dawley rat kidney cortex at 5 mg/kg, po administered as single dose measured after 8 hrs; type: ADME, organism-based
Thymus = assay: Biodistribution in male Sprague-Dawley rat thymus at 5 mg/kg, po administered as single dose measured after 24 hrs; type: ADME, organism-based; in short: as §2
Rattus norvegicus [13] = assay: Biodistribution in pregnant Sprague-Dawley rat amnion at 5 mg/kg, po administered as single dose measured after 24 hrs; type: ADME, organism-based
Pancreas = assay: Biodistribution in pregnant Sprague-Dawley rat pancreas at 5 mg/kg, po administered as single dose measured after 48 hrs; type: ADME, organism-based
In short: (§4)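 Pregnant SD rats (270-319 g) were fasted overnight and given one oral gavage of 5 mg/kg (100 μCi/kg) in 0.5% Tween 80 in Labrafil. One rat was euthanized per time point (0.5, 1, 4, 8, 24, 48 h) and the carcass frozen. 40 µm sagittal sections were phosphor-imaged against [14C]glucose standards and results reported as µg eq/g; LLOQ 0.037 µg eq/g.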

[14] = Drug metabolism in Sprague-Dawley rat milk assessed as apixaban level at 5 mg/kg, po after 1 to 24 hrs by HPLC method; type: ADME, organism-based
In short: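 After a 5 mg/kg oral dose, samples were radioprofiled by HPLC. The column was C18 with a 0.4% formic acid (pH 3.2)/acetonitrile gradient at 0.7 mL/min. Fractions were collected every 0.25 min and counted for radioactivity. Peaks were identified by ESI LC/MS/MS against synthetic standards. Milk was taken at 1, 6, 12 and 24 h.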

Rattus norvegicus [15] = assay: Biodistribution in pregnant Sprague-Dawley rat salivary gland at 5 mg/kg, po administered as single dose measured after 24 hrs; type: ADME, organism-based; in short: as §4
Muscle tissue [16] = assay: Biodistribution in pregnant Sprague-Dawley rat muscle at 5 mg/kg, po administered as single dose measured after 1 hr; type: ADME, organism-based
Brain = assay: Biodistribution in female Sprague-Dawley rat brain at 5 mg/kg, po administered as single dose measured after 72 hrs; type: ADME, organism-based
In short: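 [14C]Apixaban (1.0 mg/mL, 20 μCi/mL in 0.5% Tween 80 in Labrafil) given as a single oral gavage of 5 mg/kg (100 μCi/kg) to fasted female SD rats, one rat per time point. Carcasses were frozen in hexane/dry ice and cut into 40 µm sagittal sections for QWBA against [14C]glucose standards. Brain radioactivity is reported as µg eq/g, with LLOQ 0.037 µg eq/g.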

Heart = assay: Biodistribution in male Sprague-Dawley rat heart at 5 mg/kg, po administered as single dose measured after 0.5 hrs; type: ADME, organism-based; in short: as §3

Radiolabel recovery (Rattus norvegicus [1]): 0.87 ugequiv/g | Cmax [2]: 8920 ngequiv/g | Radiolabel recovery (Rattus norvegicus [3]): 0.29 ugequiv/g | Radiolabel recovery (Liver): Not detected assumed BLQ | Radiolabel recovery (Rattus norvegicus [5]): 0.46 ugequiv/g | Radiolabel recovery (Muscle tissue [6]): 0.23 ugequiv/g | Radiolabel recovery (Rattus norvegicus [7]): Not detected assumed BLQ | Radiolabel recovery (Adrenal gland [8]): 0.3 ugequiv/g | Radiolabel recovery (Rattus norvegicus [9]): 0.06 ugequiv/g | Radiolabel recovery (Rattus norvegicus [10]): 0.32 ugequiv/g | Radiolabel recovery [11]: 7.59 µg/mL | Radiolabel recovery (Rattus norvegicus [12]): 0.21 ugequiv/g | Radiolabel recovery (Thymus): Not detected assumed BLQ | Radiolabel recovery (Rattus norvegicus [13]): 3.52 ugequiv/g | Radiolabel recovery (Pancreas): Not detected assumed BLQ | Compound recovery [14]: > 96% | Radiolabel recovery (Rattus norvegicus [15]): Not detected assumed BLQ | Radiolabel recovery (Muscle tissue [16]): 0.46 ugequiv/g | Radiolabel recovery (Brain): < 0.037 ugequiv/g | Radiolabel recovery (Heart): 0.33 ugequiv/g
Structure (SMILES): COc1ccc(-n2nc(C(N)=O)c3c2C(=O)N(c2ccc(N4CCCC[14C]4=O)cc2)CC3)cc1
Radiolabel recovery (Adrenal gland [4]): Not sampled as not visualised in autoradiograph | Radiolabel recovery (Blood): Not sampled as not visualised in autoradiograph
